{"source": "paper PMC7935732", "about": "(Targeted Oncology, 2021)", "tested_on": "Chinese patients with advanced and/or metastatic cancers", "experiment": "Safety and tolerability", "assay_type": "in vivo, human", "how_it_was_run": "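Safety set: all patients with ≥ 1 dose. Patient-reported AEs were collected during treatment; chemistry, hematology and urinalysis were done at protocol time points. Laboratory and non-laboratory AEs were graded by CTCAE v4.0 and summarized by cohort.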"}
{"smiles": "CCN1CCN(Cc2ccc(Nc3ncc(F)c(-c4cc(F)c5nc(C)n(C(C)C)c5c4)n3)nc2)CC1", "note": "[abemaciclib]", "values": [{"measurement": "Embolism TEAE", "setting": "Grade 3, 200 mg (n = 13)", "value": "0 n (%)"}, {"measurement": "Hyponatraemia TEAE", "setting": "Grade 3, 200 mg (n = 13)", "value": "0 n (%)"}, {"measurement": "Leukopenia (white blood cell count decreased) TEAE", "setting": "Grade 3, 200 mg (n = 13)", "value": "3 (23.1) n (%)"}, {"measurement": "Lung infection TEAE", "setting": "Grade 3, 200 mg (n = 13)", "value": "0 n (%)"}, {"measurement": "Malaise TEAE", "setting": "Grade 3, 200 mg (n = 13)", "value": "0 n (%)"}, {"measurement": "Muscular weakness TEAE", "setting": "Grade 3, 200 mg (n = 13)", "value": "0 n (%)"}, {"measurement": "Neutropenia (neutrophil count decreased) TEAE", "setting": "Grade 3, 200 mg (n = 13)", "value": "3 (23.1) n (%)"}, {"measurement": "Patients with ≥ 1 TEAE of Grade ≥ 3", "setting": "Grade 3, 200 mg (n = 13)", "value": "6 (46.2) n (%)"}, {"measurement": "Thrombocytopenia (platelet count decreased) TEAE", "setting": "Grade 3, 200 mg (n = 13)", "value": "2 (15.4) n (%)"}, {"measurement": "Vomiting TEAE", "setting": "Grade 3, 200 mg (n = 13)", "value": "0 n (%)"}, {"measurement": "Anemia TEAE", "setting": "Grade 3, Total (n = 25)", "value": "2 (8.0) n (%)"}, {"measurement": "Blood bilirubin increased TEAE", "setting": "Grade 3, Total (n = 25)", "value": "1 (4.0) n (%)"}, {"measurement": "Diarrhea TEAE", "setting": "Grade 3, Total (n = 25)", "value": "4 (16.0) n (%)"}, {"measurement": "Hyponatraemia TEAE", "setting": "Grade 3, Total (n = 25)", "value": "2 (8.0) n (%)"}, {"measurement": "Leukopenia (white blood cell count decreased) TEAE", "setting": "Grade 3, Total (n = 25)", "value": "3 (12.0) n (%)"}, {"measurement": "Lung infection TEAE", "setting": "Grade 3, Total (n = 25)", "value": "1 (4.0) n (%)"}, {"measurement": "Malaise TEAE", "setting": "Grade 3, Total (n = 25)", "value": "1 (4.0) n (%)"}, {"measurement": "Muscular weakness TEAE", "setting": "Grade 3, Total (n = 25)", "value": "1 (4.0) n (%)"}, {"measurement": "Neutropenia (neutrophil count decreased) TEAE", "setting": "Grade 3, Total (n = 25)", "value": "8 (32.0) n (%)"}, {"measurement": "Patients with ≥ 1 TEAE of Grade ≥ 3", "setting": "Grade 3, Total (n = 25)", "value": "14 (56.0) n (%)"}, {"measurement": "Thrombocytopenia (platelet count decreased) TEAE", "setting": "Grade 3, Total (n = 25)", "value": "5 (20.0) n (%)"}, {"measurement": "Vomiting TEAE", "setting": "Grade 3, Total (n = 25)", "value": "0 n (%)"}, {"measurement": "Anemia TEAE", "setting": "Grade 4, 150 mg (n = 12)", "value": "0 n (%)"}, {"measurement": "Blood bilirubin increased TEAE", "setting": "Grade 4, 150 mg (n = 12)", "value": "0 n (%)"}, {"measurement": "Diarrhea TEAE", "setting": "Grade 4, 150 mg (n = 12)", "value": "0 n (%)"}, {"measurement": "Embolism TEAE", "setting": "Grade 4, 150 mg (n = 12)", "value": "0 n (%)"}, {"measurement": "Hyponatraemia TEAE", "setting": "Grade 4, 150 mg (n = 12)", "value": "0 n (%)"}, {"measurement": "Leukopenia (white blood cell count decreased) TEAE", "setting": "Grade 4, 150 mg (n = 12)", "value": "0 n (%)"}, {"measurement": "Lung infection TEAE", "setting": "Grade 4, 150 mg (n = 12)", "value": "0 n (%)"}, {"measurement": "Malaise TEAE", "setting": "Grade 4, 150 mg (n = 12)", "value": "0 n (%)"}, {"measurement": "Muscular weakness TEAE", "setting": "Grade 4, 150 mg (n = 12)", "value": "0 n (%)"}, {"measurement": "Neutropenia (neutrophil count decreased) TEAE", "setting": "Grade 4, 150 mg (n = 12)", "value": "0 n (%)"}, {"measurement": "Patients with ≥ 1 TEAE of Grade ≥ 3", "setting": "Grade 4, 150 mg (n = 12)", "value": "1 (8.3) n (%)"}, {"measurement": "Thrombocytopenia (platelet count decreased) TEAE", "setting": "Grade 4, 150 mg (n = 12)", "value": "1 (8.3) n (%)"}, {"measurement": "Vomiting TEAE", "setting": "Grade 4, 150 mg (n = 12)", "value": "1 (8.3) n (%)"}, {"measurement": "Anemia TEAE", "setting": "Grade 4, 200 mg (n = 13)", "value": "0 n (%)"}, {"measurement": "Blood bilirubin increased TEAE", "setting": "Grade 4, 200 mg (n = 13)", "value": "0 n (%)"}, {"measurement": "Diarrhea TEAE", "setting": "Grade 4, 200 mg (n = 13)", "value": "0 n (%)"}, {"measurement": "Embolism TEAE", "setting": "Grade 4, 200 mg (n = 13)", "value": "3 (23.1) n (%)"}, {"measurement": "Hyponatraemia TEAE", "setting": "Grade 4, 200 mg (n = 13)", "value": "0 n (%)"}, {"measurement": "Leukopenia (white blood cell count decreased) TEAE", "setting": "Grade 4, 200 mg (n = 13)", "value": "0 n (%)"}, {"measurement": "Lung infection TEAE", "setting": "Grade 4, 200 mg (n = 13)", "value": "0 n (%)"}, {"measurement": "Malaise TEAE", "setting": "Grade 4, 200 mg (n = 13)", "value": "0 n (%)"}, {"measurement": "Muscular weakness TEAE", "setting": "Grade 4, 200 mg (n = 13)", "value": "0 n (%)"}, {"measurement": "Neutropenia (neutrophil count decreased) TEAE", "setting": "Grade 4, 200 mg (n = 13)", "value": "0 n (%)"}, {"measurement": "Patients with ≥ 1 TEAE of Grade ≥ 3", "setting": "Grade 4, 200 mg (n = 13)", "value": "3 (23.1) n (%)"}, {"measurement": "Thrombocytopenia (platelet count decreased) TEAE", "setting": "Grade 4, 200 mg (n = 13)", "value": "0 n (%)"}, {"measurement": "Vomiting TEAE", "setting": "Grade 4, 200 mg (n = 13)", "value": "0 n (%)"}, {"measurement": "Anemia TEAE", "setting": "Grade 4, Total (n = 25)", "value": "0 n (%)"}, {"measurement": "Blood bilirubin increased TEAE", "setting": "Grade 4, Total (n = 25)", "value": "0 n (%)"}, {"measurement": "Diarrhea TEAE", "setting": "Grade 4, Total (n = 25)", "value": "0 n (%)"}, {"measurement": "Hyponatraemia TEAE", "setting": "Grade 4, Total (n = 25)", "value": "0 n (%)"}, {"measurement": "Leukopenia (white blood cell count decreased) TEAE", "setting": "Grade 4, Total (n = 25)", "value": "0 n (%)"}, {"measurement": "Lung infection TEAE", "setting": "Grade 4, Total (n = 25)", "value": "0 n (%)"}, {"measurement": "Malaise TEAE", "setting": "Grade 4, Total (n = 25)", "value": "0 n (%)"}, {"measurement": "Muscular weakness TEAE", "setting": "Grade 4, Total (n = 25)", "value": "0 n (%)"}, {"measurement": "Neutropenia (neutrophil count decreased) TEAE", "setting": "Grade 4, Total (n = 25)", "value": "0 n (%)"}, {"measurement": "Patients with ≥ 1 TEAE of Grade ≥ 3", "setting": "Grade 4, Total (n = 25)", "value": "4 (16.0) n (%)"}, {"measurement": "Thrombocytopenia (platelet count decreased) TEAE", "setting": "Grade 4, Total (n = 25)", "value": "1 (4.0) n (%)"}, {"measurement": "Vomiting TEAE", "setting": "Grade 4, Total (n = 25)", "value": "1 (4.0) n (%)"}, {"measurement": "Alanine aminotransferase increased, TEAE any grade", "setting": "Total (n = 25)", "value": "7 (28.0) n (%)"}, {"measurement": "Anemia, TEAE any grade", "setting": "Total (n = 25)", "value": "12 (48.0) n (%)"}, {"measurement": "Bilirubin increased, TEAE any grade", "setting": "Total (n = 25)", "value": "5 (20.0) n (%)"}, {"measurement": "Blood creatinine increased, TEAE any grade", "setting": "Total (n = 25)", "value": "14 (56.0) n (%)"}, {"measurement": "Cough, TEAE any grade", "setting": "Total (n = 25)", "value": "8 (32.0) n (%)"}, {"measurement": "Decreased appetite, TEAE any grade", "setting": "Total (n = 25)", "value": "15 (60.0) n (%)"}, {"measurement": "Diarrhea, TEAE any grade", "setting": "Total (n = 25)", "value": "20 (80.0) n (%)"}, {"measurement": "Leukopenia (white blood cell count decreased), TEAE any grade", "setting": "Total (n = 25)", "value": "16 (64.0) n (%)"}, {"measurement": "Localized edema, TEAE any grade", "setting": "Total (n = 25)", "value": "5 (20.0) n (%)"}, {"measurement": "Malaise, TEAE any grade", "setting": "Total (n = 25)", "value": "13 (52.0) n (%)"}, {"measurement": "Nausea, TEAE any grade", "setting": "Total (n = 25)", "value": "9 (36.0) n (%)"}, {"measurement": "Neutropenia (neutrophil count decreased), TEAE any grade", "setting": "Total (n = 25)", "value": "19 (76.0) n (%)"}, {"measurement": "Patients with ≥ 1 TEAE (any grade)", "setting": "Total (n = 25)", "value": "25 (100.0) n (%)"}, {"measurement": "Thrombocytopenia (platelet count decreased), TEAE any grade", "setting": "Total (n = 25)", "value": "11 (44.0) n (%)"}, {"measurement": "Vomiting, TEAE any grade", "setting": "Total (n = 25)", "value": "8 (32.0) n (%)"}, {"measurement": "Discontinuation of study treatment due to diarrhea or neutropenia", "setting": "all treated patients", "value": "No patient discontinued"}, {"measurement": "ECG data or vital signs findings", "setting": "all treated patients", "value": "No clinically meaningful findings"}, {"measurement": "Febrile neutropenia", "setting": "all treated patients", "value": "No febrile neutropenia was reported"}, {"measurement": "Diarrhea Grade 4 or 5", "setting": "all treated patients (n = 25)", "value": "not reported"}, {"measurement": "Diarrhea of Grade 3", "setting": "all treated patients (n = 25)", "value": 4, "unit": "patients"}, {"measurement": "Patients reporting at least one TEAE of any grade", "setting": "all treated patients (n = 25)", "value": 100, "unit": "%"}, {"measurement": "Patients who died on treatment due to AE (respiratory failure)", "setting": "all treated patients (n = 25)", "value": 4.0, "unit": "%"}, {"measurement": "Patients who discontinued treatment due to AEs", "setting": "all treated patients (n = 25)", "value": 16, "unit": "%"}, {"measurement": "Patients with TEAE of Grade 4 in severity", "setting": "all treated patients (n = 25)", "value": 16.0, "unit": "%"}, {"measurement": "Thrombocytopenia TEAE of Grade ≥ 3", "setting": "all treated patients (n = 25)", "value": 24, "unit": "%"}, {"measurement": "Neutropenia TEAE of Grade ≥ 3", "setting": "all treated patients (n = 25), all Grade 3", "value": 32, "unit": "%"}, {"measurement": "Patients reporting serious adverse events (SAEs)", "setting": "in total (n = 25)", "value": 24.0, "unit": "%"}, {"measurement": "Patients with 3 or more episodes of diarrhea", "setting": "of the 20 patients experiencing diarrhea", "value": 7, "unit": "patients"}]}
